Source: PubChem BioAssay (Sanford-Burnham Center for Chemical Genomics)
PMI act hi M6P: human PMI activators, high substrate, primary screen, biochemical, fluorescence intensity, near-saturating mannose 6-phosphate. Mannose-6-phosphate isomerase (Homo sapiens), P34949. coupled PMI enzyme assay, resazurin fluorescence, 20 min; stronger effect = higher value; 1 = untreated enzyme, 0 = substrate-free blank. activation factor at 20 µM. actives 0.34% (n = 190,000);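 active = activation factor of 2 or more at 20 µM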
Target sequence (P34949 whole entry, looked up): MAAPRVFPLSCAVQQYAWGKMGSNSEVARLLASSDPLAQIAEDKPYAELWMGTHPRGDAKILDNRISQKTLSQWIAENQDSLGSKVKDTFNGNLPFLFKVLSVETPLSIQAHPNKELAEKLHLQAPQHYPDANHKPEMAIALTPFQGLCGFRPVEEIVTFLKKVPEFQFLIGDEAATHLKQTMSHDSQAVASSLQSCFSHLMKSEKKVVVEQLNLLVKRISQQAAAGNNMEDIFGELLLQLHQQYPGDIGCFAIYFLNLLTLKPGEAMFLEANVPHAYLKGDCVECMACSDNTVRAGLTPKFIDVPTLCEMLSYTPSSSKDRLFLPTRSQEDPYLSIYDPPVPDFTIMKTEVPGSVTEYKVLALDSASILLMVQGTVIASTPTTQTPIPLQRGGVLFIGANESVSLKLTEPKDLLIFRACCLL
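Material: human phosphomannose isomerase with PGI, G6PDH, diaphorase coupling enzymes / Reagent: Man-6-P substrate 1.0 mM / Dosing: single compound dose of 20 µM, 1% DMSO final / Incubation: enzyme reaction with compound 20 min at room temperature / Signal: resorufin fluorescence (Ex 544/Em 590 nm) from resazurin via diaphorase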
PMI activator: activators of human PMI, primary screen, biochemical, fluorescence intensity, near-Km mannose 6-phosphate. Mannose-6-phosphate isomerase (Homo sapiens), P34949. purified human PMI, coupled resazurin fluorescence, 20 min; stronger effect = higher value; 1 = vehicle control, 0 substrate-free wells. activation factor at 20 µM. actives 0.005% (n = 190,000). AID 1214, 2008;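 active = activation factor of 2 or more at 20 µM, relative to plate controls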
TNAP inh noacc: human TNAP enzyme inhibitors, primary screen, biochemical, luminescent, no phosphate acceptor, uHTS. Alkaline phosphatase, tissue-nonspecific isozyme (Homo sapiens), P05186. purified TNAP, CDP-star luminescence, 30 min. inhibition, % at 20 µM. actives 0.26% (n = 200,000);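 active = tissue-nonspecific alkaline phosphatase inhibition above about 50% at 20 µM in the single-dose screen, limit read from the data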;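 note: 0% = DMSO negative control and 100% = EDTA positive control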
TNAP act hi DEA: TNAP activators at high phosphate acceptor level, primary screen, biochemical, luminescence, uHTS | activation factor at 20 µM | AID 1136, 2008 | purified TNAP, CDP-star luminescence, 1 M DEA, 30 min; stronger effect = higher value; 0 = EDTA background, 1 = DMSO-only activity | 200,000 tested, under 10 active | Alkaline phosphatase, tissue-nonspecific isozyme (Homo sapiens), P05186;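 active = activation factor at least 2 at 20 µM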
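Measured by: Luminescent substrate turnover signal | Test system: Human TNAP | Input: TNAP 1/800 final | Dosing: 20 µM single point | Schedule: 30 min, room temperature | Controls: EDTA wells as negative control, DMSO wells as positive control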
TNAP inh hiacc: human TNAP enzyme inhibitors, primary screen, biochemical, luminescent, high phosphate acceptor level, uHTS; Alkaline phosphatase, tissue-nonspecific isozyme (Homo sapiens), P05186; AID 1135, 2008; actives 0.03% (n = 200,000); purified TNAP, CDP-star luminescence, 1 M DEA; inhibition, % at 20 µM;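 active = over 50% inhibition of tissue-nonspecific alkaline phosphatase at 20 µM in the single-dose screen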;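 note: plate controls were DMSO wells for no effect and EDTA-quenched wells as full inhibition for full effect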
Starred values were filed as active, the others as inactive; x = not tested or not shown. Only some compounds are listed: those with a hit (about 0.64% of all), similar ones and a draw of the others.

SMILES | PMI act hi M6P | PMI activator | TNAP inh noacc | TNAP act hi DEA | TNAP inh hiacc
CCOc1ccc(-n2c(C)cc(/C=C3/C(=N)N4C(=NC3=O)SN=C4S(C)(=O)=O)c2C)cc1 | 2.1* | 1.6 | -5.5 | 1 | 0.2
CC(C)CCn1c(Oc2ccc(Cl)cc2)nc2c1c(=O)n(C)c(=O)n2C | 0.8 | 0.8 | -8.7 | 1.1 | -5.6
COc1cc2[nH]c(=S)n(C3CCN(Cc4ccccc4)CC3)c(=O)c2cc1OC | 1 | 1 | -9.9 | 1 | -3.8
Cc1ccc(S(=O)(=O)NC(=O)COc2ccccc2)cc1 | 1.1 | 1 | -7.0 | 1.1 | -6.2
COc1ccccc1C(=O)C1Nc2ccccc2-c2nnc(SC)nc2O1 (stereo not drawn) | 2.5* | 1.7 | -3.9 | 1 | 3.5
Cc1c(C(=O)NC2CCCc3ccccc32)oc2ccccc12 (stereo not drawn) | 1 | 0.9 | -8.1 | 1 | -3.0
N#Cc1c(-c2ccccc2Cl)cc(-c2ccccc2)[nH]c1=S | 2.5* | 1.6 | 7.4 | 1 | -3.4
O=C(O)c1ccccc1-c1ccccc1C(=O)Nc1ccccc1 | 1 | 1 | -8.0 | 1 | -0.6
COc1cc(/C=C/C(=O)c2ccc(C)c([N+](=O)[O-])c2)cc(OC)c1O | 0.8 | 0.8 | 49.7 | 0.4 | 59.0*
CC1CCCC2(C1)NC(=S)c1c(sc3c1CCCC3)N2 (stereo not drawn) | 0.6 | 0.3 | -10.1 | 1 | 3.3
Cc1ccccc1N1Cc2ccccc2C1 | 2.2* | 1.7 | -5.5 | 1 | 0.4
COc1ccc(-n2cc(-c3ccccc3)[nH]c2=S)cc1 | 1 | 0.9 | -16.5 | 1 | -1.7
COc1ccc(NC(=O)C(OC(=O)c2ccc([N+](=O)[O-])o2)c2ccccc2)cc1Cl (stereo not drawn) | 0.8 | 0.8 | 2.8 | 1 | 0.4
Cc1nc(SCC(=O)Nc2ccccn2)n[nH]1 | 1 | 1 | -8.3 | 1 | -2.0
CSc1n[nH]c(NC(C)=O)n1 | 1.1 | 1.1 | 50.1* | 1 | 3.5
CCOc1ccc(/C=C/C(=O)c2cc(Br)ccc(=O)c2O)cc1 | 2* | 1.6 | 13.8 | 0.9 | 8.5
CN1/C(=C\C=C2/SC(=S)N(CC(=O)O)C2=O)C(C)(C)c2ccccc21 | 0.8 | 0.8 | 52.1* | 0.5 | 50.1*
C/C(=N\NC(=O)c1ccccc1)c1cc2cc([N+](=O)[O-])ccc2oc1=O | 1.1 | 0.9 | 19.3 | 0.4 | 58.5*
Cn1c(N)c(C(=O)COC(=O)COc2ccc3ccccc3c2)c(=O)n(C)c1=O | 1 | 1 | -3.6 | 1 | -1.4
O=C(N/N=C/c1ccc(O)c(O)c1)c1ccc(CSc2cccc3cccnc23)cc1 | 0.9 | 0.8 | 57.3* | 0.8 | 20.8
O=C1NC2(CCC3(CC2)OCCO3)NN1c1ccccc1 | 2.3* | 1.6 | -8.7 | 1 | -3.4
Cc1ccc(S(=O)(=O)c2cnc3cc(C)nn3c2N)cc1 | 0.9 | 1.1 | -11.7 | 1 | -1.8
O=C(NC1CC1)C1CCC(=O)N1C1CCCC1 (stereo not drawn) | 0.9 | 0.8 | -2.9 | 1 | 1.6
Cc1ccc(-n2ncc(C#N)c2/N=C/N2CCCCCC2)cc1 | 1 | 1 | -13.7 | 1 | -2.2
c1ccc(-c2n[nH]c3ccccc23)cc1 | 1 | 0.9 | 89.5* | 0.9 | 10.4
SMILES | PMI act hi M6P | PMI activator | TNAP inh noacc | TNAP act hi DEA | TNAP inh hiacc
O=C(c1ccccc1)c1c[nH]c(C(=O)NNc2ccccc2)c1 | 2.3* | 1.7 | -11.0 | 1 | -4.0
O=C1C2CC=CCC2C(=O)N1c1n[nH]c(Cc2ccccc2)n1 (stereo not drawn) | 1 | 0.9 | 95.6* | 1 | 1.8
O=C1c2c(O)cc(O)cc2O[C@H](c2ccc(O)c(O)c2)[C@@H]1O | 0.9 | 0.5 | 69.8* | 0.9 | 7.5
Cc1cc(C)n(CCN(C)Cc2cn[nH]c2-c2ccc(F)cc2F)n1 | 0.9 | 0.9 | 45.5 | 1.1 | -8.1
Cc1cccc(Nc2nnc(SCc3cn4ccsc4n3)s2)c1 | 0.9 | 0.9 | -3.6 | 1 | -0.2
Cc1ccc(NC(=O)C2CCN(S(=O)(=O)c3cnc[nH]3)CC2)nc1 | 1 | 1 | -7.3 | 1 | -3.7
O=C(c1ccccc1)c1c[nH]c(C(=O)NCc2cccnc2)c1 | 0.9 | 1.1 | -9.4 | 1 | -3.8
COc1ccc(-n2nnnc2SC(C)C(N)=O)cc1 (stereo not drawn) | 0.9 | 0.9 | -9.8 | 1 | -3.5
[O-]C1=N/[N+](=C/c2ccc(Cl)cc2)CC1 | 2* | 1.5 | -0.8 | 1 | 0.5
CCC(=O)NC(=S)NNC(=O)c1ccc(O)cc1 | x | x | 97.3* | 0.9 | 6.9
C=CCN1C(=O)/C(=C\C=C2\N(C)c3ccccc3C2(C)C)SC1=S | 0.7 | 0.8 | -3.7 | 0.5 | 48.6
CC(C)(C)N1NC2(CCCCC2)NC1=S | 2.1* | 1.5 | 3.7 | 1 | -1.7
Cc1nn(-c2ccccc2Cl)c(Cl)c1/C=N/Nc1cccc(C(=O)O)c1 | 1.9 | 1.5 | -2.8 | 1 | 2.4
c1ccc(-c2csc(Nc3ncccn3)n2)cc1 | 1.1 | 1 | -1.9 | 1 | -0.6
O=C(O)CCN1C(=O)CC(N2C(=O)/C(=C/c3ccc(Cl)cc3)SC2=S)C1=O (stereo not drawn) | 1.1 | 1 | 63.5* | 1 | 4.1
Nc1nc(SCC(=O)Nc2ccc(S(N)(=O)=O)cc2)n[nH]1 | 1 | 1 | 63.7* | 1 | 2.2
CNC(=O)c1cc2cc(OC)ccc2oc1=O | 1.1 | 1.1 | -14.5 | 1 | -1.5
COc1cc(OC)cc(-c2cc(N3C(=O)Nc4ccccc4N3O)n[nH]2)c1 | 1 | 0.9 | -18.7 | 1 | -1.6
Cc1ccc(/C=N/Nc2ccc(C(=O)O)cc2)o1 | 1.1 | 1.1 | -14.3 | 1 | -4.8
CCOC(=O)c1c2c3c(cccc3[nH]c1=O)C(=O)c1ccccc1-2 | 1.3 | 1.4 | -7.2 | 1 | 2.9
CC(=O)NC(CCCN1C(=O)c2ccccc2C1=O)c1nnn(C)n1 (stereo not drawn) | 1 | 1.1 | -11.9 | 1.1 | -5.6
C/C(=N\NC(=O)COc1ccccc1)c1cccs1 | 1 | 1 | -9.9 | 1 | -1.2
CCc1cc2cc(C)cc(C)c2[nH]c1=S | 2.9* | 1.8 | 4.8 | 1 | 0.7
CC1CC(C)(C)CC2(C1)NC(=S)N(c1ccccc1)N2 (stereo not drawn) | 2* | 1.7 | 10.2 | 1 | -2.8
Cc1cc(C)c2c(c1)C1C=CCC1C(c1ccc(S(=O)(=O)N3CCOCC3)cc1)N2 (stereo not drawn) | 2.2* | 1.4 | -5.7 | 1 | -2.8
O=[N+]([O-])c1ccc(/C=N/NS(=O)(=O)c2ccc(Cl)cc2)o1 | 2.2* | 1.6 | 17.0 | 1 | 1.6
